Published values of several laboratories.
Compare with care: the assays were run in different laboratories.
Target: Dual specificity protein kinase CLK3 (CLK3, Homo sapiens, UniProt P49761)

N#CC1c2c([nH]c3c(Cl)c(Cl)ccc23)C(=O)NC12CCCCC2 (racemic) — ΔTm (thermal stability, DSF; 10 µM): 2.1 °C
CO[C@@H](C)c1c(Nc2ccc([C@H](N(C)C(=O)C3CCS(=O)(=O)CC3)C(F)(F)F)cc2)cnc2cc(Cl)nn12 — remaining binding (cell-free assay, competition with immobilised ligand; 1 µM): 87%
O=C(Nc1cnn(-c2csc(C(=O)NC3COC3)c2)c1)Nc1c(F)cccc1Cl — remaining activity (enzyme activity, inhibitor; 5 µM): 93.5%
CC/C(=N\NC(=O)NCc1cccc(O)c1)c1ccc(O)c(C)c1O — inhibition (enzyme activity, inhibitor; 0.1 µM): -1.4%
CN(C)C(=O)Cn1cc(-c2nc([C@@](C)(c3ccc(-c4cnc(N)nc4)cc3)C3CC3)no2)cn1 — remaining binding (cell-free assay, competition with immobilised ligand; 1 µM): 100%
Cn1c2c(Cl)c(Cl)ccc2c2cc(N)[nH]c(=O)c21 — ΔTm (thermal stability, DSF; 10 µM): 0.6 °C
CC(C)(O)[C@H]1CC[C@H](Nc2ccc3ncc(-c4cccc(C(F)(F)F)c4)n3n2)CC1 — remaining activity (enzyme activity, inhibitor; 1 µM): 59.3%
CCN(CC)CCNC(=O)c1c(C)[nH]c(/C=C2\C(=O)Nc3ccc(F)cc32)c1C — inhibition (enzyme activity, inhibitor; 0.3 µM): -1%
Cn1c2c(c3ccc(Cl)c(Cl)c31)C(C#N)C1(CCCC1)NC2=O (stereo not drawn) — ΔTm (thermal stability, DSF; 10 µM): 0.3 °C
CCN1/C(=C/C(C)=O)Sc2ccc(OC)cc21 — remaining signal (cell-free assay; 0.5 µM): 95%
Cn1c2c(c3ccc(Cl)c(Cl)c31)C(C#N)C1(CCNCC1)NC2=O (racemic) — ΔTm (thermal stability, DSF; 10 µM): 2.2 °C
CNC(=O)c1cc(Oc2ccc(NC(=O)Nc3ccc(Cl)c(C(F)(F)F)c3)cc2)ccn1 — inhibition (enzyme activity, inhibitor; 10 µM): 13%
COc1cc(Nc2c(C#N)cnc3cc(OCCCN4CCN(C)CC4)c(OC)cc23)c(Cl)cc1Cl — remaining signal (cell-free assay; 0.5 µM): 94.9%
CC(=O)C1=C(C)N(c2cccc(C(F)(F)F)c2)C(=O)N[C@@H]1c1ccc(C#N)nc1 — remaining binding (cell-free assay, competition with immobilised ligand; 1 µM): 100%
COc1cc2ncnc(Nc3ccc(Oc4ccccc4)cc3C)c2cc1OC — inhibition (enzyme activity, inhibitor; 1 µM): 5%
C[C@H](NC(=O)c1cnc2n1[C@](C)(Cc1ccc(C#N)cc1)C(=O)N2c1cc(Cl)c(F)c(Cl)c1)C(=O)NC1(c2ccccn2)CC1 — remaining binding (cell-free assay, competition with immobilised ligand; 1 µM): 96%
CCC1(CC)NC(=O)c2c(c3ccc(Cl)c(Cl)c3n2C)C1C#N (stereo not drawn) — ΔTm (thermal stability, DSF; 10 µM): 0.3 °C
CCCS(=O)(=O)Nc1ccc(F)c(C(=O)c2c[nH]c3ncc(-c4ccc(Cl)cc4)cc23)c1F — inhibition (enzyme activity, inhibitor; 1 µM): < 10%
C[C@@H]1CN(c2cc(-c3nn(C)c4ccc(OC5(C)CC5)cc34)ncn2)C[C@H](C)O1 — remaining binding (cell-free assay, competition with immobilised ligand; 1 µM): 98%
CC(C)(C)c1nc(-c2cccc(NS(=O)(=O)c3c(F)cccc3F)c2F)c(-c2ccnc(N)n2)s1 — remaining activity (enzyme activity, inhibitor, radiometric; 1 µM): 74%
C[C@@]1(Cc2ccc(C#N)cc2)C(=O)N(c2cc(Cl)cc(Cl)c2)c2ncc(C(=O)NC3(c4nc(C5CCC5)no4)CC3)n21 — remaining binding (cell-free assay, competition with immobilised ligand; 1 µM): 100%
O=C1NC(=O)c2cc(Nc3ccc(F)cc3)c(Nc3ccc(F)cc3)cc21 — remaining signal (cell-free assay; 0.5 µM): 93.7%
Cc1ccc(Nc2nccc(N(C)c3ccc4c(C)n(C)nc4c3)n2)cc1S(N)(=O)=O — inhibition (enzyme activity, inhibitor; 10 µM): 32%
Cc1cc(NC(=O)c2cccc3cc(-c4cccc5[nH]nc(N)c45)ccc23)ccc1F — activity vs control (enzyme activity, inhibitor; 0.1 µM): 97%
C[S+]([O-])c1ccc(-c2nc(-c3ccncc3)c(-c3ccc(F)cc3)[nH]2)cc1 (stereo not drawn) — remaining signal (cell-free assay; 0.5 µM): 99.1%
O=C(O)[C@@H]1[C@@H](Cn2nnc3ccccc3c2=O)CC[C@H]1C(=O)c1ccc(OCCC2CCOCC2)cc1 — remaining binding (cell-free assay, competition with immobilised ligand; 1 µM): 91%
COc1cc(Cl)c(C(=O)N[C@@H](CN[C@H]2CC[C@@H](N)CC2)Cc2ccc(C#N)cc2)cc1-c1ccc(CN[C@H](C)c2ccc(C)cc2)o1 — remaining activity (enzyme activity, inhibitor; 1 µM): 99%
COc1cc2c(Nc3ccc(Br)cc3F)ncnc2cc1OCC1CCN(C)CC1 — remaining signal (cell-free assay; 0.5 µM): 100%
Cc1nccc(COC(=O)N2C[C@@H]3[C@@H](CNC(=O)c4ccc5[nH]nnc5c4)[C@@H]3C2)n1 — remaining binding (cell-free assay, competition with immobilised ligand; 1 µM): 90%
Cc1sc(C(=O)NC2COC2)cc1-n1cc(NC(=O)Nc2c(F)cccc2Cl)cn1 — remaining activity (enzyme activity, inhibitor; 10 µM): 99.6%
